Consider 15 sequences from the array DNA melting data of Ke et al. (doi:10.1101/2024.01.08.574731).

The nature of series [1]: melting temperature; fluorescence melt of hairpins on a sequencing array, two-state fit, raised by 9.35 °C to match UV melts. The note with it: sodium 0.088 M. In outline:
(§1)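 Melting temperature and folding enthalpy were derived from bootstrapped two-state fits. The fitted temperatures were raised by 9.35 °C to agree with UV melts, and four replicates were combined by inverse variance. The underlying data were Cy3 fluorescence images of library hairpins, with annealed Cy3 and quencher oligos, on a sequenced MiSeq flow cell in 50 mM Na-HEPES pH 8.0, 25 mM NaCl, taken in 2.5 °C steps up to 60 °C, normalised to pre-quench Cy3 and to control constructs.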

Series [2] can be described thus: folding enthalpy; higher = less favourable; fluorescence melt of hairpins on a sequencing array, two-state fit. The note with it: sodium 0.088 M. A digest of the protocol:
as §1

TGGAAGAAATTCCA (((((....))))): the Tm in series [1] amounted to 30.7 °C. For the same sequence, the folding enthalpy in series [2] is -12.4 kcal/mol.

As to TGGACGAAAGTCCA (((((....))))), the Tm in series [1] worked out at 67.5 °C. Besides, the folding enthalpy in series [2] was -19.4 kcal/mol.

As for TGGGTGAAAACCCA (((((....))))), the Tm in series [1] is 53.5 °C. Besides, the folding enthalpy in series [2] is -18.8 kcal/mol.

As for TGTATGAAAATACA (((((....))))), the Tm in series [1] was found to be 34.5 °C. Further, the folding enthalpy in series [2] was -11 kcal/mol.

In the case of TGTCCGAAAGGACA (((((....))))), the Tm in series [1] came to 68.8 °C. For the same sequence, the folding enthalpy in series [2] was -13.6 kcal/mol.

For the sequence TTACGGAAACGTAA (((((....))))), the Tm in series [1] turned out to be 42.1 °C. Also, the folding enthalpy in series [2] was -14.8 kcal/mol.

Regarding TTACTGAAAAGTAA (((((....))))), the Tm in series [1] turned out to be 26.7 °C. Besides, the folding enthalpy in series [2] was -8.68 kcal/mol.

As to TTATCGAAAGATAA (((((....))))), in series [1], the Tm was 36.5 °C. Further, the folding enthalpy in series [2] is -14.7 kcal/mol.

For TTCACGAAAGTGAA (((((....))))), the Tm in series [1] was 51 °C. Besides, in series [2], the folding enthalpy is -19.2 kcal/mol.

In the case of TTCATGAAAATGAA (((((....))))), the Tm in series [1] amounted to 28.9 °C. In addition, in series [2], the folding enthalpy is -9.75 kcal/mol.

As for TTCGGGAAACCGAA (((((....))))), the Tm in series [1] was 46.7 °C. In addition, the folding enthalpy in series [2] is -18.8 kcal/mol.

TTGAGGAAACTCAA (((((....))))): the Tm in series [1] is 35.3 °C. For the same sequence, in series [2], the folding enthalpy is -15.6 kcal/mol.

TTGATGAAAATCAA (((((....))))): the Tm in series [1] amounted to 32.8 °C. Further, the folding enthalpy in series [2] was -13.4 kcal/mol.

With TTGCAGAAATGCAA (((((....))))), the Tm in series [1] was 42.3 °C. For the same sequence, in series [2], the folding enthalpy was -20.8 kcal/mol.

In the case of TTTTCGAAAGAAAA (((((....))))), the Tm in series [1] was determined as 37.8 °C. Besides, the folding enthalpy in series [2] was -15.1 kcal/mol.
